The list is not random: actives were taken first. Their share in the collection is about 1.6%.
F508del corr – CFTR F508del correction in bronchial cells; CFBE cells, YFP halide quenching; stimulated with forskolin plus potentiator P3; % fluorescence drop versus neutral controls; activity (quench increase), % at 7.58 µM; 350,000 tested, 0.36% active; AID 720511;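 active = mean added fluorescence quench of at least 8% versus neutral control, with both replicates also reaching 8%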;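 also: cells transiently co-express mutant CFTR-F508del with the halide-sensitive YFP; corrector assay measuring rescue of mutant channel to the surface after 24 h compound exposure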
Scp-1 inhibitor – Scp-1 (human) phosphatase inhibition | Q9GZU7 | Recombinant Scp1, phosphopeptide, malachite green phosphate absorbance | inhibition, % at 20 µM | 340,000 tested, 0.88% active;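 active = inhibition above about 50% at 20 µM, limit read from the data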;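 also: plate controls were DMSO wells with enzyme for no effect and wells lacking enzyme for full effect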
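Times: enzyme reaction 45 min at room temperature, colour 5 min, stabilisation 30 min. Material: SCP-1 catalytic fragment, aa 76-261. Medium: Acidic Tris acetate buffer with magnesium and detergent. Signal: colorimetric free-phosphate detection, absorbance 630 nm. Read-out basis: % inhibition of SCP-1 phosphate liberation. Reagent: Phosphorylated 17-residue peptide substrate.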
SUMO1 PPI mod – modulators of human SUMO1-mediated protein-protein interactions; P63165; SUMO1 binding to a labelled peptide, TR-FRET, 1 h; inhibition, % at 20 µM; 360,000 tested, 0.33% active; AID 602429; in the data active = inhibition above about 37%
STEP block – inhibitors of human striatal-enriched phosphatase STEP | recombinant STEP, OMFP fluorogenic substrate, fluorescence | inhibition, % at 20 µM | 360,000 tested, 0.25% active | AID 588621;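 active = inhibition at 20 µM, scaled per plate between control wells, above about 37%, limit read from the data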;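 also: 0% = DMSO with enzyme and substrate and 100% = substrate only without enzyme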
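Test system: STEP tyrosine phosphatase / Reagent: OMFP at 25 µM / Doses: 20 µM, 1% DMSO / Read-out: percent inhibition scaled to no-enzyme and uninhibited-enzyme controls, plate-pattern corrected / Detection: FITC-channel fluorescence of OMFP product / Medium: Bis-Tris buffer pH 6.0, 2.5 mM DTT, 0.005% Tween 20 / Schedule: 20 min at room temperature, dark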
LMPTP block – blocks human LMPTP phosphatase; P24666; recombinant LMPTP-A, OMFP fluorogenic substrate, fluorescence intensity; inhibition, % at 20 µM; 360,000 tested, 0.22% active; AID 651560;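 active = compounds that cut the enzyme signal by at least half of the control window in the single-dose screen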;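 also: plate controls were DMSO wells with enzyme plus substrate for no effect and substrate without enzyme for full effect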
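test system = LMPTP-A | amount = 0.625 nM LMPTP-A final | reagent = fluorogenic phosphatase substrate OMFP at 400 µM final | incubation = 50 min at room temperature | benchmarks = no-enzyme low control, uninhibited high control | medium = Bis-Tris pH 6.0, DTT, detergent | signal = fluorescence intensity of OMFP turnover product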
DNMT1 block – inhibitors of human DNMT1. P26358. DNMT1 molecular beacon, Hinp1I cleavage, fluorescence. inhibition (reported as % activation of signal), % at 10 µM. 360,000 tested, 0.83% active; in the data active = inhibition above about 50%
Target sequence (P26358 504-1616 limits assumed): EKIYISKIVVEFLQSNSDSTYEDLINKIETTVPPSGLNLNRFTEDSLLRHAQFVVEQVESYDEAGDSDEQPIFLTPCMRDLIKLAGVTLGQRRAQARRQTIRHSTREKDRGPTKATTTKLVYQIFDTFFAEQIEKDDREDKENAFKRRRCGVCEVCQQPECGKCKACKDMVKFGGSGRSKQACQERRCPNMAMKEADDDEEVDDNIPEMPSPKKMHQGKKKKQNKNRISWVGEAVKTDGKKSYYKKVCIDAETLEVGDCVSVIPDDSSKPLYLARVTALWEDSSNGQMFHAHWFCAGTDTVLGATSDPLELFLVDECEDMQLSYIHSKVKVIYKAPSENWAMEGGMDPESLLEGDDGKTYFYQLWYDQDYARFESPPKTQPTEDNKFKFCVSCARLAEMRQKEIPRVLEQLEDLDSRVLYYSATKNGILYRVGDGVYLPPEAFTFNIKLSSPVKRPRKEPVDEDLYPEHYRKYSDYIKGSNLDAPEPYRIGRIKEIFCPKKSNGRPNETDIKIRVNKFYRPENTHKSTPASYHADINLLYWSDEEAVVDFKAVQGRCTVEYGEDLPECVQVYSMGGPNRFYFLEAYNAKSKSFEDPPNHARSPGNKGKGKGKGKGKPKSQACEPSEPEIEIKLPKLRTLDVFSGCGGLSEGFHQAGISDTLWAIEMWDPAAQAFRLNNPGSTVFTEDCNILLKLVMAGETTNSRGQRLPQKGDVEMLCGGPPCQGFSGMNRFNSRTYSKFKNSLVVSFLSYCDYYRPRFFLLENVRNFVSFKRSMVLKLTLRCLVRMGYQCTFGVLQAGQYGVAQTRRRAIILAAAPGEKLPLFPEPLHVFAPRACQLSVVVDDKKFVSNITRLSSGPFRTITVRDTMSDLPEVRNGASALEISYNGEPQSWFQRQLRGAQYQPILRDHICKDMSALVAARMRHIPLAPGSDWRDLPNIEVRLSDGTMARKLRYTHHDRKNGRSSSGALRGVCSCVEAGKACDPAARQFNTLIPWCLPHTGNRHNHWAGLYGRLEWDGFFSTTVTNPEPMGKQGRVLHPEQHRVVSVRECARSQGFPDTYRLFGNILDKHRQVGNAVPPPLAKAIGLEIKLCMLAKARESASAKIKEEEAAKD
Scp-1 conf – Scp-1 (human) inhibition, single-dose confirmed; shares compounds with Scp-1 inhibitor; recombinant SCP-1 catalytic domain, phosphate release, malachite green absorbance; inhibition, % at 20 µM; 2,500 tested, 61% active;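 also: plate controls were DMSO with enzyme for no effect and buffer wells lacking enzyme for full effect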
MG interference – colorimetric interference in Scp-1 counter-screen. shares compounds with Scp-1 inhibitor. Colorimetric interference counterscreen, malachite green absorbance 630 nm. apparent inhibition (interference), % at 20 µM. 2,500 tested, under 10 active. AID 540313;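 also: compounds added after enzyme reaction finished so only phosphate colour detection is probed; plate controls were DMSO wells with completed Scp-1 reaction for no effect and substrate wells lacking enzyme for full effect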
Scp-1 Tm shift – Scp-1 (human) binding by thermal shift; shares compounds with Scp-1 inhibitor; Recombinant SCP1, Sypro Orange thermal shift Tm; thermal shift relative to vanadate control, % at 40 µM; 1,500 tested, 25% active; AID 540329;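 active = substances whose mean melting-temperature shift, as a percentage of the reference inhibitor's shift, reaches about 5.3%, limit read from the data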;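 also: 0% = Tm of DMSO wells and 100% = Tm with sodium orthovanadate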
The depositor's hits bear a star; . = no result given.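 The calls were made as follows, unless noted: active = inhibition of at least 30% at 20 µM; inactive = the rest.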

SMILES	F508del corr	Scp-1 inhibitor	SUMO1 PPI mod	STEP block	LMPTP block	DNMT1 block	Scp-1 conf	MG interference	Scp-1 Tm shift
O=C(CSc1cccc[n+]1[O-])Nc1cc([N+](=O)[O-])ccc1Cl	0	-3	-23	-2	-2	6	.	.	.
CC(NC(=O)CN(c1ccc(F)cc1)S(C)(=O)=O)c1ccccc1 (stereo not drawn)	-1	-6	-3	1	-1	0	.	.	.
Brc1ccc(CSc2ncn[nH]2)cc1	.	51*	-1	6	0	0	12	-3	.
COc1ccc(/C=C/C(=O)NCC(=O)N=Nc2c(O)[nH]c3ccc([N+](=O)[O-])cc23)cc1	0	68*	-3	13	9	6	25	-5	.
COc1ccc(NC(=O)N(C)C[C@H]2Oc3ccc(NC(=O)c4ccncc4)cc3C(=O)N([C@H](C)CO)C[C@@H]2C)cc1	-1	84*	0	-1	-2	12	15	-13	.
CC(C)NC(=O)N(C)C[C@@H]1OCCCC[C@@H](C)Oc2ccc(NS(=O)(=O)c3ccc(Cl)cc3)cc2C(=O)N([C@H](C)CO)C[C@H]1C	0	.	.	.	.	.	.	.	.
O=C(CSc1nc2sccc2c(=O)[nH]1)N1CCN(c2ccccc2)CC1	4	109*	3	0	5	17	59*	-11	-12
O=C(N/N=C\C=C\c1ccc(Br)cc1)c1ccc2c(c1)OCO2	2	95*	45*	98*	57*	81*	94*	-4	-3
Clc1ccc(Sc2oc(/C=N/n3cnnc3)cc2Br)cc1	.	98*	-12	0	0	2	-15	-15	.
CCC1SC2=NC(C)=C(C(=O)OCCOC)C(/C=C/c3ccccc3OC)N2C1=O (stereo not drawn)	.	58*	2	-4	1	-14	-35	-25	.
Cc1cc(CSc2ccccc2)ccc1NC(=O)c1cccc([N+](=O)[O-])c1	.	54*	-1	-2	-1	9	-12	-16	.
COc1ccccc1NC(=O)c1ccc(N)cc1	1	-10	1	0	0	-4	.	.	.
CCS(=O)(=O)c1ccc(C=NNc2nc3ccccc3o2)cc1	4	-8	-27	0	-2	1	.	.	.
Cc1cc(/C=N/NC(=O)C(O)(c2ccccc2)c2ccccc2)c(C)n1-c1ccc(C(=O)O)cc1	-1	12	8	0	0	11	.	.	.
Cc1noc(C)c1NC(=O)N(C)C[C@@H]1Oc2ccc(NS(=O)(=O)c3ccccc3)cc2CC(=O)N([C@@H](C)CO)C[C@H]1C	-4	.	.	.	.	.	.	.	.
CCOC(=O)[C@@H](CCc1ccccc1)N[C@H](C)C(=O)N1[C@H](C(=O)O)C[C@@H]2CCC[C@@H]21	-2	-9	4	2	-1	0	.	.	.
C[C@@H]1CN([C@H](C)CO)C(=O)c2cc(C#CCc3ccccc3)cnc2O[C@@H]1CN(C)Cc1cccnc1	-2	.	.	.	.	.	.	.	.
O=C(O)C1CCCCC1C(=O)Nc1cccc(Br)c1 (stereo not drawn)	1	84*	12	98*	61*	103*	63*	-14	-25
CO[C@H]1CN(C)C(=O)c2ccc(NS(=O)(=O)CC(F)(F)F)cc2OC[C@@H](C)NC[C@H]1C	-1	.	.	.	.	.	.	.	.
Cc1noc(C)c1NC(=O)Nc1ccc2c(c1)CC(=O)N([C@H](C)CO)C[C@@H](C)[C@H](CN(C)Cc1ccc3c(c1)OCO3)O2	-1	.	.	.	.	.	.	.	.
CCCC(NC(=O)Cc1c(C)c2cc3c(C)c(C)oc3c(C)c2oc1=O)C(=O)N[C@@H](Cc1ccccc1)C(=O)O (stereo partly drawn)	1	98*	20	10	21	18	88*	-8	-18
COc1ccccc1CNC(=O)CN(C)S(=O)(=O)c1ccc2c(c1)n(C)c(=O)c(=O)n2C	2	-7	3	1	-2	2	-3	-3	.
CCOc1ccccc1C(=O)N(C)Cc1cc2cc(OC)ccc2[nH]c1=O	.	51*	0	1	-1	-1	-20	-21	.
CCCNC(=O)Nc1ccc2c(c1)C(=O)N(C)C[C@@H](OC)[C@@H](C)CN(CCC)[C@@H](C)CO2	-1	.	.	.	.	.	.	.	.
O=C(N=Nc1c(O)[nH]c2ccc([N+](=O)[O-])cc12)c1ccccc1Cl	-1	99*	18	73*	28	6	70*	-19	16*
SMILES	F508del corr	Scp-1 inhibitor	SUMO1 PPI mod	STEP block	LMPTP block	DNMT1 block	Scp-1 conf	MG interference	Scp-1 Tm shift
O=C(CCCCCCCCC(=O)N/N=C/c1ccco1)N/N=C/c1ccco1	-3	51*	1	2	0	9	68*	-11	-7
O=C(O)CCNc1ccc(Cl)cc1	2	52*	1	1	1	19	43*	-14	-21
O=C(Nc1ccc2nn(-c3ccccc3)nc2c1)c1ccc(Br)o1	-2	93*	1	17	42	76*	90*	-7	-12
Cc1cccc(OCC(=O)NCC(=O)N=Nc2c(O)[nH]c3ccc([N+](=O)[O-])cc23)c1	1	59*	-10	25	2	11	17	-8	.
C=C1c2cccc(OC)c2O[C@H](C(=O)OCC)[C@@H]1CC(CC)CCCC (stereo partly drawn)	0	94*	5	0	2	5	34*	-23	-11
C[C@@H]1CN([C@@H](C)CO)C(=O)c2cc(C#Cc3cccc(F)c3)cnc2O[C@@H]1CN(C)C(=O)c1ccccc1F	0	.	.	.	.	.	.	.	.
O=C(N/N=C/c1ccc(F)c(F)c1)c1cc2c(s1)-c1ccccc1CC2	.	62*	2	0	6	7	42*	-16	3
CCC(=O)Nc1ccc2c(c1)C(=O)N(C)C[C@@H](OC)[C@@H](C)CN(C(=O)Cc1ccccn1)[C@@H](C)CO2	1	.	.	.	.	.	.	.	.
N/C(=N/OC(=O)c1cccc([N+](=O)[O-])c1)c1cccc([N+](=O)[O-])c1	2	95*	-24	4	0	3	75*	-22	6.6*
CC(/C=C/c1ccccc1F)=N\NC(=O)c1ccc(Cl)cc1	-2	52*	0	-2	0	1	-14	-14	.
O=C1NC(=S)S/C1=C1\Sc2ccccc2N1CCCS(=O)(=O)O	.	-2	5	6	-1	9	.	.	.
CCCCCC(=O)N=Nc1c(O)[nH]c2ccc([N+](=O)[O-])cc12	1	20	-10	2	3	-3	.	.	.

Bioassay records (PubChem)
